Laboratory results published in article PMC5826595 (Chemistry (Weinheim an der Bergstrasse, Germany), 2017).
Read-outs that look alike come from different tables or passages of the source.

How the values were obtained:
[1] = molecular target: preformed Aβ40 aggregates (Homo sapiens, UniProt P05067); format: biochemical; conditions: metal-free and metal-treated conditions
metal-free Aβ40 monomer [2] = molecular target: T1, metal-free Aβ40 monomer (Homo sapiens, UniProt P05067); assay: 2D SOFAST-HMQC NMR with metal-free monomeric Aβ40; format: binding; conditions: [Aβ40] 80 μM; compound 800 μM (10 equiv); pH 7.4; 10 °C
T1 sequence (P05067 672-711 limits assumed): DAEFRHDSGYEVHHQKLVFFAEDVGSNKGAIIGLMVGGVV
In short: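 Uniformly ¹⁵N-labeled monomeric Aβ40 (80 μM) with test compound at 0 or 800 μM in 20 mM phosphate buffer, pH 7.4, 50 mM NaCl, 7 % (v/v) D₂O, at 10 °C. 2D ¹H–¹⁵N SOFAST-HMQC spectra were recorded at 900 MHz with a cryogenic probe. Per-residue chemical shift perturbations were plotted against the average CSP with standard deviation; unresolved residues were excluded.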

[3] = TEAC assay in M17 cell lysates; format: biochemical; conditions: relative to Trolox
In short: (§1)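 Radical scavenging was measured by the test compound's quenching of pre-formed ABTS cation radicals (ABTS•⁺). The read-out was absorbance on a microplate reader, and capacity was expressed as Trolox equivalents.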

TEAC assay in EtOH = format: biochemical; conditions: relative to Trolox
In short: as §1

[4] = molecular target: preformed Aβ42 aggregates (Homo sapiens, UniProt P05067); format: biochemical; conditions: metal-free and metal-treated conditions
Sequence of preformed Aβ42 aggregates (P05067 672-713 limits assumed): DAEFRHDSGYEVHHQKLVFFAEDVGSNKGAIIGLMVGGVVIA

Cu^II–Aβ40 = Cu^II–Aβ40 (Homo sapiens, UniProt P05067); assay: nESI-MS and MS/MS of Aβ40 incubated with Cu^II and compound; format: biochemical; conditions: [Aβ40] 20 μM; [CuCl2] 20 μM; [L2-b2] 120 μM; pH 7.5; 37 °C; 30 min
Sequence of Cu^II–Aβ40 (P05067 672-711 limits assumed): as the sequence (P05067 672-711 limits assumed) above

Aβ42 = Aβ42 (Homo sapiens, UniProt P05067); format: biochemical; conditions: inhibition experiment; vs compound-free and L2-b1-treated conditions
Sequence of Aβ42 (P05067 672-713 limits assumed): as the sequence (P05067 672-713 limits assumed) above
In short: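 Aβ42 (25 μM) was incubated with test compound (50 μM), either metal-free or with CuCl2 or ZnCl2 (25 μM). Cu samples were at pH 6.6; metal-free and Zn samples at pH 7.4. Incubation was at 37 °C with constant agitation. Size distribution was read by gel/Western blot with anti-Aβ antibody 6E10, and morphology by TEM of the same samples.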

[5] = test system: SK-N-BE(2)-M17 (M17) cells; assay: Viability of cells treated with metal-free Aβ or metal–Aβ followed by compound; format: cell-based, human; conditions: [Aβ] 10 μM, [CuCl2 or ZnCl2] 10 μM, [L2-b2] 20 μM, MTT
In short: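 SK-N-BE(2)-M17 neuroblastoma cells were first exposed to metal-free Aβ40 or Aβ42, or to Aβ premixed with CuCl2 or ZnCl2. Test compound was added afterwards. Viability was measured by MTT absorbance on a microplate reader and expressed as % of cells given DMSO only (0–1 %, v/v).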

metal-free Aβ40 [6] = molecular target: T2, metal-free Aβ40 (Homo sapiens, UniProt P05067); assay: ESI-MS of metal-free Aβ40 incubated with compound; format: binding; conditions: [Aβ40] 10 μM; [L2-b2] 50 μM; pH 7.5; 37 °C; 6 h
T2 sequence (P05067 672-711 limits assumed): as the sequence (P05067 672-711 limits assumed) above

Aβ40 = Aβ40 (Homo sapiens, UniProt P05067); format: biochemical; conditions: inhibition experiment; vs compound-free and L2-b1-treated conditions
Sequence of Aβ40 (P05067 672-711 limits assumed): as above

metal-free Aβ40 [7] = molecular target: T2, metal-free Aβ40; conditions: ref 4b,f; cited from earlier work
[8] = test system: metal-free Aβ and metal–Aβ; conditions: ref 4b,f; cited from earlier work
metal-free Aβ40 monomer [9] = molecular target: T1, metal-free Aβ40 monomer; conditions: ref 4e; cited from earlier work

Sequence of preformed Aβ40 aggregates (P05067 672-711 limits assumed): as above

Question: Which “Disaggregation of preformed Aβ40 aggregates (gel/Western blot)” value [1] does the source give for `c1ccc(CNCc2ccccn2)nc1` [DPA1, bis(pyridin-2-ylmethyl)amine, reference compound] here?
Answer: The value was “could not detectably disaggregate preformed Aβ40 aggregates”.

Question: For `CN(C)c1ccc(CNCc2ccc(N(C)C)cn2)nc1` [DPA2, 6-((((5-(dimethylamino)pyridin-2-yl)methyl)amino)methyl)-N,N-dimethylpyridin-3-amine], which “Disaggregation of preformed Aβ40 aggregates (gel/Western blot)” value [1] is on record?
Answer: The value was “could not detectably disaggregate preformed Aβ40 aggregates”.

Question: Which “Interaction with metal-free Aβ40 monomer (CSP)” value (metal-free Aβ40 monomer [2]) does the source give for `CN(C)c1ccc(CNc2ccccc2)nc1` [L2-b1, N,N-dimethyl-6-((phenylamino)methyl)pyridin-3-amine] here?
Answer: Its value is “weak interactions with metal-free Aβ”.

Question: And the TEAC value [3]?
Answer: Its TEAC value is 0.7 ± 0.1.

Question: What about the TEAC value (TEAC assay in EtOH) of the same compound?
Answer: Its TEAC value is 0.8 ± 0.1.

Question: And the “Disaggregation of preformed Aβ40 aggregates (gel/Western blot)” value [1]?
Answer: Its value is “could not detectably disaggregate preformed Aβ40 aggregates”.

Question: For `CN(C)c1ccc(NCc2ccc(N(C)C)cn2)cc1` [L2-b2, N^1-((5-(dimethylamino)pyridin-2-yl)methyl)-N^4,N^4-dimethylbenzene-1,4-diamine], which “Disaggregation of preformed Aβ42 aggregates (gel/Western blot)” value [4] is on record?
Answer: The value was “dismantle preformed metal-free and metal-treated Aβ42 aggregates”.

Question: What about the “Mass loss of Aβ40 compared to apo Aβ40 (degraded Aβ)” value (Cu^II–Aβ40) of the same compound?
Answer: Its value is 89.1 (± 0.1) Da.

Question: What about the “Interaction with metal-free Aβ40 monomer (CSP)” value (metal-free Aβ40 monomer [2]) of the same compound?
Answer: Its value is “weak interactions with metal-free Aβ”.

Question: What about the TEAC value [3] of the same compound?
Answer: Its TEAC value is 1.1 ± 0.1.

Question: And the “Morphology of resultant Aβ42 aggregates (TEM)” value (Aβ42)?
Answer: Its value is “more amorphous aggregates and/or smaller fibrils”.

Question: What about the TEAC value (TEAC assay in EtOH) of the same compound?
Answer: The TEAC value was 1.9 ± 0.1.

Question: What about the “Effect on toxicity triggered by metal-free Aβ and metal–Aβ in living cells” value [5] of the same compound?
Answer: Its value is “possibly alleviate toxicity triggered by metal-free Aβ and metal–Aβ in living cells”.

Question: What about the “Interaction with metal-free Aβ (ESI-MS)” value (metal-free Aβ40 [6]) of the same compound?
Answer: Its value is “forming a covalent adduct of Aβ–cationic imine”.

Question: What about the “Disaggregation of preformed Aβ40 aggregates (gel/Western blot)” value [1] of the same compound?
Answer: The value was “displayed various-sized peptide aggregates to different degrees”.

Question: And the “Morphology of resultant Aβ40 aggregates (TEM)” value (Aβ40)?
Answer: Its value is “more amorphous aggregates and/or smaller fibrils”.

Question: For `CN(C)c1ccc(NCc2ccccn2)cc1` [L2-b, N^1,N^1-dimethyl-N^4-(pyridin-2-ylmethyl)benzene-1,4-diamine], which “Interaction with metal-free Aβ” value (metal-free Aβ40 [7]) is on record?
Answer: Its value is “unable to interact with metal-free Aβ”.

Question: What about the “Reactivity toward metal-free Aβ and metal–Aβ aggregation pathways” value [8] of the same compound?
Answer: The value was “reactivity only for metal–Aβ species”.

Question: What about the “Interaction with metal-free Aβ40 monomer (CSP)” value (metal-free Aβ40 monomer [9]) of the same compound?
Answer: The value was “weak interactions with metal-free Aβ”.

Question: Which “Disaggregation of preformed Aβ40 aggregates (gel/Western blot)” value [1] does the source give for `NCc1ccccn1` [PMA1, pyridin-2-yl-methanamine, reference compound] here?
Answer: Its value is “could not detectably disaggregate preformed Aβ40 aggregates”.

Question: With `CN(C)c1ccc(CN)nc1` [PMA2, 6-(aminomethyl)-N,N-dimethylpyridin-3-amine, reference compound] as the compound, how does the “Disaggregation of preformed Aβ40 aggregates (gel/Western blot)” value [1] read?
Answer: The value was “could not detectably disaggregate preformed Aβ40 aggregates”.
